# Measurements of several laboratories.
# Each line is one published result; the experiments were not run side by side.
# Target: Mu-type opioid receptor (Oprm1, Rattus norvegicus, UniProt P33535)
SMILES,test,conditions,Ki [nM]
C[C@@H](NC(=O)[C@@H](N)Cc1ccc(O)cc1)C(=O)NCC(=O)N[C@@H](Cc1ccc(Cl)cc1)C(=O)N(C)CCC[C@@]1(c2ccc(F)cc2)OCc2cc(C#N)ccc21,cell-free assay,,7
Cc1cc(O)cc(C)c1C[C@H](C)C(=O)N[C@@H]1CCCCC[C@@H](C(N)=O)NC(=O)[C@H](Cc2ccccc2)NC(=O)[C@H](Cc2ccccc2)NC1=O,"ligand displacement, radioligand",cell membranes,18.3
Cc1cc(O)cc(C)c1C[C@H](N)C(=O)N1CCc2ccc(Cc3cccc(N)c3)cc2C1,"ligand displacement, radioligand",cell membranes,9.7
C[C@@H](NC(=O)C[C@@H](N)Cc1ccc(O)cc1)C(=O)NCC(=O)N[C@@H](Cc1ccccc1)C(=O)NNC(=O)[C@H](Cc1ccccc1)NC(=O)CNC(=O)[C@@H](C)NC(=O)C[C@@H](N)Cc1ccc(O)cc1,"ligand displacement, radioligand",,62
Cc1cc(O)cc(C)c1C[C@H](N)C(=O)N[C@H](CCCNC(=N)N)C(=O)N[C@@H](Cc1c[nH]c2ccccc12)C(=O)N[C@@H](CCCCN)C(N)=O,"ligand displacement, radioligand",cell membranes,0.0991
Cc1cc(O)cc(C)c1C[C@H](N)C(=O)N1CCc2ccc(Cc3ccccc3N)cc2C1,"ligand displacement, radioligand",cell membranes,2.1
Oc1cccc([C@]23CCC[C@H]([C@H]2O)N(CC=Cc2ccccc2)CC3)c1,"ligand displacement, radioligand",,0.74
Cc1cc(O)cc(C)c1C[C@H](N)C(=O)N1Cc2ccccc2CC1C(=O)NCC(=O)NC(Cc1ccc(Cl)cc1)C(=O)N(C)CCC[C@@]1(c2ccc(F)cc2)OCc2cc(C#N)ccc21 (stereo in doubt),cell-free assay,,35
Cc1cc(O)cc(C)c1C[C@H](N)C(=O)N1CCc2ccc(Cc3ccccc3[N+](=O)[O-])cc2C1,"ligand displacement, radioligand",cell membranes,10
CCCC[C@@H](NC(=O)[C@@H](N)Cc1c(C)cc(O)cc1C)C(=O)NCC(=O)N[C@@H](Cc1ccc(F)cc1)C(=O)N(C)CCC[C@@]1(c2ccc(F)cc2)OCc2cc(C#N)ccc21,cell-free assay,,1
CCc1cccc(C)c1C[C@H](NC(=O)[C@@H](CCCNC(=N)N)NC(=O)[C@@H](N)Cc1c(C)cc(O)cc1C)C(=O)N[C@@H](CCCCN)C(N)=O,"ligand displacement, radioligand",cell membranes,0.0958
NC(N)=Nc1ccc2[nH]c3c(c2c1)C[C@@]1(O)[C@H]2Cc4ccc(O)c5c4[C@@]1(CCN2CC1CC1)[C@H]3O5,"ligand displacement, radioligand",cell membranes,9.04
Cc1cc(O)cc(C)c1C[C@H](N)C(=O)N1CCc2ccc(Cc3cccc([N+](=O)[O-])c3)cc2C1,"ligand displacement, radioligand",cell membranes,3.1
Cc1cc(O)cc(C)c1C[C@H](C)C(=O)N[C@@H]1C/C=C\CC[C@@H](C(N)=O)NC(=O)[C@H](Cc2ccccc2)NC(=O)[C@H](Cc2ccccc2)NC1=O,"ligand displacement, radioligand",cell membranes,7.44
